Experimental data taken from publication PMC6585996 (Clinical Pharmacology in Drug Development, 2018).
Entries after “also recorded” stand apart in the source; their conditions may differ. Where two headings read alike, the source gives them in different places.

Assays:
[1] = cited from earlier work
[2] = tested on: OATP; settings: cited from earlier work
[3] = assay type: in vivo, human
How it was run: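 Healthy adults aged 18–65 years (≥50 kg, BMI 18.5–31.0 kg/m2) were randomised 1:1 to a two-period crossover. Each received a single oral 30 mg tablet after ≥10 h fasting or within 30 min of a high-fat meal (~53% fat, ~870 calories), with a 14-day washout. Plasma was sampled predose to 168 h and assayed by protein precipitation plus LC-MS/MS (LLOQ 25 ng/mL, ULOQ 25,000 ng/mL). Parameters were noncompartmental. GLS mean ratios (90% CI) came from a mixed-effects model with treatment and period as fixed effects and participant as random.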

[4] = 30 mg with a moderate-fat meal; ref Supplemental Data; cited from earlier work
[5] = coadministered rifampin; cited from earlier work
[6] = 10‐ and 30‐mg doses, early prototype formulations; ref Supplemental Data; cited from earlier work
[7] = cited from earlier work; remark: listed apart in the source
[8] = tested on: HIV‐1; settings: cited from earlier work
[9] = tested on: uridine diphosphate glucuronosyltransferase (UGT)1A1, UGT1A9; settings: forms glucuronic acid conjugates; minor contribution by UGT1A9; cited from earlier work
[10] = cited from earlier work; remark: listed apart in the source
[11] = Safety assessments in the phase 1 food-effect study; assay type: in vivo, human
[12] = single-dose oral 30 mg, fasted conditions, cited from earlier work
[13] = tested on: serum albumin; settings: cited from earlier work
[14] = cited from earlier work; remark: listed apart in the source
[15] = 30-mg single oral dose, high-fat meal, n = 21
[16] = Fasted State vs High‐Fat Meal, 30-mg single dose, n = 21
[17] = high-fat meal compared with fasting state, 30 mg oral

C[C@@H]1CCO[C@H]2Cn3cc(C(=O)NCc4ccc(F)cc4F)c(=O)c(O)c3C(=O)N12 [Dolutegravir]
increase in plasma AUC0‐∞ ([1]; single-dose dolutegravir 50 mg with high-fat meal): 66%
increase in plasma AUC0‐∞ ([1]; single-dose dolutegravir 50 mg with low-fat meal): 33%
increase in plasma AUC0‐∞ ([1]; single-dose dolutegravir 50 mg with moderate-fat meal): 41%

C[C@H]1CO[C@@H]2Cn3cc(C(=O)NCc4ccc(F)cc4F)c(=O)c(O)c3C(=O)N12 [cabotegravir, Cabotegravir]
substrate for intestinal uptake transporters such as OATP [2]: not a substrate
effect of high-fat meal on tmax and t1/2 ([3]; 30 mg oral, high-fat meal vs fasting): Neither tmax nor t1/2 was affected
CL/F, Mean (SD) ([3]; 30-mg single oral dose, fasted state, n = 21): 0.218 (0.0611) L/h
CL/F, Mean (SD) [3, 15]: 0.191 (0.0553) L/h
t1/2, Mean (SD) [3, 15]: 41.1 (6.57) h
peak concentration of the one participant excluded from PK analysis ([3]; 2 hours after dosing, fasting conditions, 30 mg oral): 0.0987 µg/mL
AUC0‐∞, GLS Mean Ratio (90% CI) [3, 16]: 1.14 (1.02‐1.28)
C24, GLS Mean Ratio (90% CI) [3, 16]: 1.17 (1.04‐1.30)
CL/F, GLS Mean Ratio (90% CI) [3, 16]: 0.875 (0.785‐0.977)
Cmax, GLS Mean Ratio (90% CI) [3, 16]: 1.14 (1.03‐1.27)
t1/2, GLS Mean Ratio (90% CI) [3, 16]: 0.997 (0.964‐1.03)
quantifiable predose concentrations ([3]; crossover periods, 14-day washout): < 5 % of their respective Cmax values
decrease in CL/F ([3]; high-fat meal compared with after fasting, 30 mg oral): 13%
increase in maximal drug concentration [3, 17]: 14%
increase in plasma area under the concentration‐time curve [3, 17]: 14%
half-life ([3]; human, plasma, po, 30 mg): 41.1 h
half‐life, geometric mean (95% confidence interval) [4]: 38.6 h
effect of rifampin on cabotegravir exposures [5]: significantly reduced
effect of a moderate-fat meal (30% fat, ∼670 calories) on PK [6]: did not significantly affect
Biopharmaceutics Drug Disposition Classification System class [7]: class 2
passive permeability [7]: high
in vitro protein‐adjusted 90% inhibitory concentration [8]: 166 ng/mL
metabolizing enzymes [9]: primarily metabolized by uridine diphosphate glucuronosyltransferase (UGT)1A1
dose proportionality of trough concentration [10]: increase in proportional to dose
dose proportionality of AUC and Cmax ([10]; dose increased from 30 to 60 mg, ref Supplemental Data): less‐than‐dose‐proportional
treatment‐emergent laboratory abnormalities ([11]; grade 2 hypoglycemia, grade 3 increased direct bilirubin): 2 participants
electrocardiographic or vital sign abnormalities reported as AEs ([11]; single 30-mg oral doses): No clinically significant electrocardiographic or vital sign abnormalities
adverse events (grade 3/4, drug-related, serious, leading to discontinuation) ([11]; single 30-mg oral doses, fasted and fed, healthy adults): No grade 3/4 adverse events (AEs), drug‐related AEs, or AEs leading to discontinuation were reported; also recorded: no AEs or serious AEs that led to discontinuation of the study drug
AUC(0-inf) ([12]; read-out: AUC0‐∞): 146 µg·h/mL
median time to peak plasma concentration (tmax) [12]: 2 h
plasma apparent terminal‐phase half‐life (t1/2) [12]: approximately 38.5 hours
binding to serum albumin [13]: highly bound

Cc1nnc(C(=O)NC(C)(C)c2nc(C(=O)NCc3ccc(F)cc3)c(O)c(=O)n2C)o1 [Raltegravir]
increase in AUC from time 0 to 12 hours ([14]; raltegravir 400 mg twice daily with a high-fat meal): 2 fold
increase in AUC from time 0 to last observation ([14]; raltegravir 1200 mg (2 × 600 mg) once daily, following a high-fat meal): 1.9%
decrease in AUC from time 0 to last observation ([14]; raltegravir 1200 mg (2 × 600 mg) once daily, following a low-fat meal): 42%
